From PMC7312786 (Biochemistry, 2018)
Where two headings read alike, the source gives them in different places.

Assays:
[1] = system: γH2AX in hpol η-proficient HAP-1 cells; assay: γH2AX immunoblotting, hpol η-proficient HAP-1 cells; type: cell-based, human; conditions: CDDP alone (0.5 μM)
Outline: (§1)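 HAP-1 cells treated with DMSO or 0.5 μM CDDP combined with 0.1 or 1 μM test compound. Pellets lysed at 4 °C in HEPES pH 7.5/Triton X-100 buffer with phosphatase and protease inhibitors. 30–40 μg protein run on 4–20% SDS-PAGE, transferred to nitrocellulose. Probed with anti-γH2AX (S139) 1:1500 and HRP anti-rabbit 1:4000; β-actin loading control; chemiluminescence. Bands normalized to β-actin, relative to DMSO; three biological replicates; t test.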

[2] = system: HAP-1 cells (hpol η-proficient, parental); assay: Cell viability; type: cell-based, human; conditions: read-out: EC50 of CDDP, cell viability, parental HAP-1
Outline: (§2)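 HAP-1 parental or CRISPR hpol η-null cells in IMDM with 10% FBS and 1% antibiotic/antimycotic, passage 8–10, seeded 5000 cells/well. Next day: CDDP 0–100 μM alone or with 0.1 or 1 μM test compound, 48 h. Cells washed twice in DPBS, then 2 μM Calcein-AM for 30 min at 25 °C; fluorescence ex 490/em 520 nm. Viability as % of untreated. […] Combination index by Chou–Talalay.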

[3] = system: hpol η-deficient HAP-1 cells; assay: Cell viability; type: cell-based, human
Outline: as §2

[4] = system: γH2AX in hpol η-deficient HAP-1 cells; assay: γH2AX immunoblotting, hpol η-deficient HAP-1 cells; type: cell-based, human; conditions: CDDP (0.5 μM)
Outline: as §1

[5] = system: pol binding to DNA; conditions: cited from earlier work
[6] = molecular target: T1, hpol η (Homo sapiens, UniProt Q9Y253); conditions: cited from earlier work
T1 sequence (Q9Y253 1-437): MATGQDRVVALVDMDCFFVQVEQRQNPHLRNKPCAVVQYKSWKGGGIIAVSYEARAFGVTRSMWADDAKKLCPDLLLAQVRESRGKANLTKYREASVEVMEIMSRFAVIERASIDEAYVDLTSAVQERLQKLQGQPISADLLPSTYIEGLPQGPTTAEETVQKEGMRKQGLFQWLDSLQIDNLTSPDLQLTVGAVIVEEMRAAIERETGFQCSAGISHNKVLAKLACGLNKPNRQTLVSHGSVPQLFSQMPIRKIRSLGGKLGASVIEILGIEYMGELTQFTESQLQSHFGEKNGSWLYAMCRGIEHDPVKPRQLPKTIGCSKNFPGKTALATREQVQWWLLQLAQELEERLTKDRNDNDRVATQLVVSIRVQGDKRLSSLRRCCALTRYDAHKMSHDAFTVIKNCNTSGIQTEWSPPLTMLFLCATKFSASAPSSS

Q: For `N.N.[Cl][Pt][Cl]` [CDDP, cis-diamminedichloroplatinum(II), reference compound], which “Amount of μH2AX” value [1] is on record?
A: did not change substantially

Q: What about the EC50 ([2]; CDDP + 0.1 μM PNR-7-02) of the same compound?
A: 140 nM

Q: And the EC50 ([2]; CDDP + 1 μM PNR-7-02)?
A: 120 nM

Q: And the “Reduction of CDDP EC50 by loss of hpol η” value ([3]; hpol η-deficient versus parental HAP-1)?
A: ~ 3 fold

Q: What about the EC50 ([3]; read-out: EC50 of CDDP, cell viability, hpol η-deficient HAP-1, CDDP alone) of the same compound?
A: 100 nM

Q: And the “Increase of μH2AX” value [4]?
A: ~ 5 fold

Q: Which “Impact on pol binding to DNA” value [5] does the source give for `CC(C)c1ccc2c(c1)c(SC(C)(C)C)c(CC(C)(C)C(=O)O)n2Cc1ccc(Cl)cc1` [MK-886] here?
A: negligible impact

Q: For `O=C1NC(=S)NC(=O)C1=Cc1cn(C(=O)c2ccccc2Br)c2ccc(Cl)cc12` [PNR-3-51, 5-((1-(2-bromobenzoyl)-5-chloro-1H-indol-3-yl)methylene)-2-thioxodihydropyrimidine-4,6(1H,5H)-dione], which “Specificity for hpol η over other pols” value ([6]; over other TLS and DNA repair pols) is on record?
A: less than 2 fold

Q: And the IC50 ([6]; read-out: IC50 against hpol η, previous publication)?
A: ~30000 nM

Q: For `CCOc1nc2cccc(C(=O)OC(C)OC(=O)OC3CCCCC3)c2n1Cc1ccc(-c2ccccc2-c2nnn[nH]2)cc1` (stereo not shown) [candesartan cilexetil], which “Impact on pol binding to DNA” value [5] is on record?
A: negligible impact
